The subject of one assay is dengue virus type 2. Nature of the assay: Antiviral activity against DENV-2 infected in African green monkey Vero cells assessed as virus titer reduction incubated for 48 hrs by plaque assay. Format: functional, organism-based.
The nature of assay [1]: Inhibition of Dengue virus 2'-O methyltransferase incubated for 15 mins followed by [methyl-3-H]-AdoMet addition and measured after 30 mins by microbeta counter method. Put shortly: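 DENV-3 2′-O-MTase (0.5 µM) in 40 mM Tris-HCl pH 7.5 and 5 mM DTT with 1 µM capped RNA GpppAC5 and 10 µM AdoMet containing [3H]AdoMet, 30 °C for 30 min. Stopped by 20-fold dilution in ice-cold 100 µM AdoHcy. RNA captured on DEAE filter, washed, and transferred radioactivity counted. Inhibitor serially diluted, points in triplicate; IC50 from logistic dose-response fit with slope factor.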

Assay [2] can be described thus: Inhibition of Dengue virus N-7 methyltransferase incubated for 15 mins followed by [methyl-3-H]-AdoMet addition and measured after 15 mins by microbeta counter method.

Consider `C#C[C@@]1(O)[C@H](O)[C@@H](CO)O[C@H]1n1ccc2c(N)ncnc21`, for which the EC50 (in general, the concentration that produces a half-maximal response) in the assay on dengue virus type 2 was found to be 640 nM.

For `Nc1ncnc2c1ncn2[C@@H]1O[C@H](C[C@@H](N)CC[C@H](N)C(=O)O)[C@@H](O)[C@H]1O` [SINEFUNGIN], the values for the IC50 in assay [1] and in assay [2] were 41 nM and 30 nM, respectively.

The values are drawn from ChEMBL document CHEMBL4699605, “Synthesis and biological evaluation of novel flexible nucleoside analogues that inhibit flavivirus replication in vitro” (Bioorg Med Chem, 2020).
